Among the data in the array DNA melting data of Ke et al. (doi:10.1101/2024.01.08.574731) are folding enthalpy and Tm values, retold here.

Series [1] is described as follows: folding enthalpy; higher = less favourable; fluorescence melt of hairpins on a sequencing array, two-state fit. The settings on record: sodium 0.088 M. Summed up:
(§1)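 Cy3 signals were normalised both to pre-quench Cy3 and to control constructs. They came from library hairpins carrying annealed Cy3 and quencher oligos on a sequenced MiSeq flow cell, imaged in 50 mM Na-HEPES pH 8.0, 25 mM NaCl, in 2.5 °C steps up to 60 °C. Bootstrapped two-state fits gave melting temperature and folding enthalpy, and four replicates were combined by inverse variance. Fitted temperatures were then raised by 9.35 °C to match UV melts.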

Series [2] in a line: melting temperature; fluorescence melt of hairpins on a sequencing array, two-state fit, raised by 9.35 °C to match UV melts. The settings on record: sodium 0.088 M. Summed up: as §1

As for GAGATTGCGAAAGCACTC (((..(((....)))))), the folding enthalpy in series [1] was -47.5 kJ/mol. For the same sequence, in series [2], the Tm is 29.5 °C.

On to GTCTATGGAAACATAGGC (.(((((....))))).), for which the folding enthalpy in series [1] was -129 kJ/mol. The Tm in series [2] came to 44 °C.

For GCTTACGAAAGTAAGC ((((((....)))))), in series [1], the folding enthalpy was -133 kJ/mol. Also, the Tm in series [2] was 68.9 °C.

As to CGGCACCGGAAACGGCCG (((..(((....)))))), the folding enthalpy in series [1] is -122 kJ/mol. The Tm in series [2] was 49.2 °C.

GCTTGCGAAAGCACAAGC ((((((....)))..))): in series [1], the folding enthalpy was -67.4 kJ/mol. Moreover, the Tm in series [2] worked out at 45.3 °C.

Consider GCTCACGGAAACGTGAAC (.(((((....))))).), for which, in series [1], the folding enthalpy is -54.6 kJ/mol. For the same sequence, in series [2], the Tm came out at 42.3 °C.

Take ATCTTGAAAAAGAT (((((....))))): the folding enthalpy in series [1] was -41.6 kJ/mol. Further, the Tm in series [2] worked out at 32.9 °C.

Consider GGGCACGGAAACGTACCC (((.(((....))).))), for which, in series [1], the folding enthalpy was -168 kJ/mol. Besides, in series [2], the Tm amounted to 51.4 °C.

On to GATCTCGCTGAGATC ((((((...)))))), for which the folding enthalpy in series [1] is -182 kJ/mol. Further, the Tm in series [2] was found to be 53.8 °C.

With GATCCTATATAGGATC ((((((....)))))), in series [1], the folding enthalpy is -195 kJ/mol. In addition, the Tm in series [2] is 52.3 °C.

For GATCACATACGTGATC ((((((....)))))), in series [1], the folding enthalpy is -172 kJ/mol. The Tm in series [2] amounted to 57.4 °C.

For the sequence GTCGACGAAAGTCTCGAC ((((((....)))..))), the folding enthalpy in series [1] was -76.6 kJ/mol. In addition, the Tm in series [2] stood at 41.8 °C.

For the sequence GTGACAGGAAACTGTTGC (..((((....))))..), in series [1], the folding enthalpy is -87 kJ/mol. In series [2], the Tm amounted to 37.3 °C.

Consider GCTCGATCGAAAGATAGC (((..(((....)))))), for which the folding enthalpy in series [1] is -49 kJ/mol. In addition, the Tm in series [2] was found to be 28.1 °C.

In the case of GGGATTGGAAACAATCTC (.(((((....))))).), in series [1], the folding enthalpy is -119 kJ/mol. In addition, in series [2], the Tm worked out at 45.3 °C.

In the case of GCGTAGGACGC ((((...)))), in series [1], the folding enthalpy is -72 kJ/mol. In series [2], the Tm was determined as 55.2 °C.

Regarding GAACCCGGAAACGGATTC (((.(((....))).))), in series [1], the folding enthalpy was -87.9 kJ/mol. In addition, the Tm in series [2] came to 41.5 °C.

With GTGTTCGAAAGAACTCAC ((((((....)))..))), the folding enthalpy in series [1] was -57.1 kJ/mol. Further, in series [2], the Tm was 38.1 °C.

Consider GGGCCGCGAAAGCGTCCC (((.(((....))).))), for which the folding enthalpy in series [1] was -85.5 kJ/mol. Further, the Tm in series [2] was 65.8 °C.

In the case of GAGTACCGAAAGGTGCTC (((.(((....))).))), in series [1], the folding enthalpy is -153 kJ/mol. The Tm in series [2] amounted to 60.6 °C.

Regarding GTCCTGGGAAACCGGGAC ((((.((....)).)))), the folding enthalpy in series [1] is -164 kJ/mol. In series [2], the Tm came to 55.7 °C.

As to GATCATATCTATGATC ((((((....)))))), the folding enthalpy in series [1] is -174 kJ/mol. In series [2], the Tm came out at 48.5 °C.

For GTGAGCCGAAAGGCCCAC (((.(((....))).))), the folding enthalpy in series [1] is -97.5 kJ/mol. For the same sequence, in series [2], the Tm worked out at 55.3 °C.

Turning to GTGAGGGGAAACTCTCGC (.(((.(....).))).), the folding enthalpy in series [1] is -104 kJ/mol. The Tm in series [2] worked out at 37.2 °C.

In the case of GTTTACGGAAACGTAAAC (((((((....))))))), the folding enthalpy in series [1] was -172 kJ/mol. Further, the Tm in series [2] worked out at 57.5 °C.

For GATCTCGTTCGAGATC ((((((....)))))), in series [1], the folding enthalpy is -173 kJ/mol. In addition, the Tm in series [2] stood at 60.9 °C.

Take GTCTGCGAAAGCAACGAC ((((((....)))..))): in series [1], the folding enthalpy is -55 kJ/mol. Also, the Tm in series [2] came to 44.9 °C.

Consider GATCCCTCGGGGGATC ((((((....)))))), for which the folding enthalpy in series [1] was -156 kJ/mol. Also, the Tm in series [2] turned out to be 61.2 °C.

Turning to GATCCTACTCAGGATC ((((((....)))))), in series [1], the folding enthalpy is -135 kJ/mol. Moreover, the Tm in series [2] amounted to 52 °C.

As for GTGGTCGAAAGACCTCAC ((((((....)))..))), the folding enthalpy in series [1] was -44.6 kJ/mol. In series [2], the Tm was 38 °C.

CGCAACCGGAAACGGGCG (((..(((....)))))): in series [1], the folding enthalpy is -87.1 kJ/mol. The Tm in series [2] is 50.1 °C.

Regarding GATCTGGTGTCAGATC ((((((....)))))), the folding enthalpy in series [1] is -147 kJ/mol. Moreover, the Tm in series [2] came to 49.8 °C.

With GCTGCGCGAAAGCACCGC ((.(.((....)).).)), the folding enthalpy in series [1] is -89.6 kJ/mol. Also, in series [2], the Tm worked out at 41.3 °C.

With GAATTAGGAAACTAATTC (((((((....))))))), the folding enthalpy in series [1] is -162 kJ/mol. Moreover, in series [2], the Tm came to 46.9 °C.

For GCAGAGGGAAACCTCCAC (..((((....))))..), the folding enthalpy in series [1] is -57.3 kJ/mol. For the same sequence, the Tm in series [2] was 25.4 °C.

In the case of GATCAAGCCTTTGATC ((((((....)))))), in series [1], the folding enthalpy is -170 kJ/mol. In addition, the Tm in series [2] came to 49.2 °C.

Take GACCGACGAAAGTCGTC (((.(((....)))))): the folding enthalpy in series [1] is -44.5 kJ/mol. In series [2], the Tm was determined as 45 °C.
